Measured values: article PMC3992716 (European journal of pharmacology, 2013)

Columns and labels:
[1] = molecular target: T1, α4(2)β2(2)α5 (Homo sapiens, UniProt P17787+P30532+P43681); assay type: cell-based
In short: (§1)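 Xenopus oocytes defolliculated with collagenase, clamped at −60 mV and perfused with Ringer's containing 1 μM atropine. Rising test compound concentrations were co-applied with control ACh (100 μM for α4(2)β2(2)α5, 30 μM for α4β2α6β2β3), alternating with ACh alone; fresh cells were used if ACh controls fell below 75%. Peak currents were normalised to the preceding ACh control.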

[2] = molecular target: T2, α4β2α6β2β3 (Homo sapiens, UniProt P17787+P43681+Q05901+Q15825); assay type: cell-based
T2 sequence (P43681 27-627): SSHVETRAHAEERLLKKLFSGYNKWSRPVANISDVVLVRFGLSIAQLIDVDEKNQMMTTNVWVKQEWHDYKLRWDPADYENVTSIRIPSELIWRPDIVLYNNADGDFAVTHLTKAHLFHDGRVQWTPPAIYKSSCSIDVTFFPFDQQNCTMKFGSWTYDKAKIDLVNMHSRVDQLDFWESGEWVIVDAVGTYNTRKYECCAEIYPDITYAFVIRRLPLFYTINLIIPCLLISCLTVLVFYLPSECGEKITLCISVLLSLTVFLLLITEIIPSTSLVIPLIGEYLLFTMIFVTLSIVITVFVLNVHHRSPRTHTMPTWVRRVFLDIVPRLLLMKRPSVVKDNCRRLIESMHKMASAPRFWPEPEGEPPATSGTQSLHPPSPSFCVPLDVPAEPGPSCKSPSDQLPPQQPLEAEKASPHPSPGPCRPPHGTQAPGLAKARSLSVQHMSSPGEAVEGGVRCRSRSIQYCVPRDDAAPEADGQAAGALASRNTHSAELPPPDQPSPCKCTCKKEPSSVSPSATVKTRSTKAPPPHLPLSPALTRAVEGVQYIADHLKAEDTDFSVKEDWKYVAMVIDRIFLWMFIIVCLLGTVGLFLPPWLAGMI
T2 sequence (P17787 26-502): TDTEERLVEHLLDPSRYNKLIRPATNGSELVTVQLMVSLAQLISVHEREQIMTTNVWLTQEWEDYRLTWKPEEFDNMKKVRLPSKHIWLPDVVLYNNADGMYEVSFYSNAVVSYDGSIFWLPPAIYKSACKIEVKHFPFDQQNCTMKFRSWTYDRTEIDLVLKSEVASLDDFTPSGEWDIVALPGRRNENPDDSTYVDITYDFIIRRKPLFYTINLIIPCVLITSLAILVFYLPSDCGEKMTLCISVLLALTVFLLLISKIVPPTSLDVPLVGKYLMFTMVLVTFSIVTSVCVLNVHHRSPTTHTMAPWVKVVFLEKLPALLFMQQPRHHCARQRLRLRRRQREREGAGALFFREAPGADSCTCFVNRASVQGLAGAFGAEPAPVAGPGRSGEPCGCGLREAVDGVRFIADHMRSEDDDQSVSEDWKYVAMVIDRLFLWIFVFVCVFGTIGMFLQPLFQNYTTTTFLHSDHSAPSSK
T2 sequence (Q15825 26-494): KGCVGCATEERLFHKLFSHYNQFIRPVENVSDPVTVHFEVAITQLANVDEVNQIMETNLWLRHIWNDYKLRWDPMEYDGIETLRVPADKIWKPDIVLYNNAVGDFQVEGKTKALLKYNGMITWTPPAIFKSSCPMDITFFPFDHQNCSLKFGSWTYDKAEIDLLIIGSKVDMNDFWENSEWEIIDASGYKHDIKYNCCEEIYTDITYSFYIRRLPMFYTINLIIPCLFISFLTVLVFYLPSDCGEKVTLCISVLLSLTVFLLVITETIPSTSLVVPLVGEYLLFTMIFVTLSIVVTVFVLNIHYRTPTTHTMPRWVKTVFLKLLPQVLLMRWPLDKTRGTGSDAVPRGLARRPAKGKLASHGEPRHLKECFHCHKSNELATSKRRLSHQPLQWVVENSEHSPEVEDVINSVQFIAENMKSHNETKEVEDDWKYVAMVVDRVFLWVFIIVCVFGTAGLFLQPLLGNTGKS
T2 sequence (Q05901 22-458): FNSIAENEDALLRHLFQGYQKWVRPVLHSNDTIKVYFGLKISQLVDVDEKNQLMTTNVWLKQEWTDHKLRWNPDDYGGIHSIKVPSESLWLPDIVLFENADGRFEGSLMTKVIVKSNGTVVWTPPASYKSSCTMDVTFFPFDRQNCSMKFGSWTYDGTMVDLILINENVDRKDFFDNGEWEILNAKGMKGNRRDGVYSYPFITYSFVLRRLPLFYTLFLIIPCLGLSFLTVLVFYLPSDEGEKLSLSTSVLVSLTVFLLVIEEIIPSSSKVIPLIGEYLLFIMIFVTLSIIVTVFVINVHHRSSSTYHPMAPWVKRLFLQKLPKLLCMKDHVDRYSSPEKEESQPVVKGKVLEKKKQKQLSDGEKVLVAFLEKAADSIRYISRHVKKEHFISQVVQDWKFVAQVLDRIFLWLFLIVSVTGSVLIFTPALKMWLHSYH
In short: as §1

[3] = molecular target: T2, α4β2α6β2β3; assay: cell-based
[4] = molecular target: α2(2)β2(2)α5 (Homo sapiens, UniProt P17787+P30532+Q15822); assay: two-electrode voltage clamp, Xenopus oocytes, agonist-evoked response; assay type: cell-based
α2(2)β2(2)α5, sequence (Q15822 27-529): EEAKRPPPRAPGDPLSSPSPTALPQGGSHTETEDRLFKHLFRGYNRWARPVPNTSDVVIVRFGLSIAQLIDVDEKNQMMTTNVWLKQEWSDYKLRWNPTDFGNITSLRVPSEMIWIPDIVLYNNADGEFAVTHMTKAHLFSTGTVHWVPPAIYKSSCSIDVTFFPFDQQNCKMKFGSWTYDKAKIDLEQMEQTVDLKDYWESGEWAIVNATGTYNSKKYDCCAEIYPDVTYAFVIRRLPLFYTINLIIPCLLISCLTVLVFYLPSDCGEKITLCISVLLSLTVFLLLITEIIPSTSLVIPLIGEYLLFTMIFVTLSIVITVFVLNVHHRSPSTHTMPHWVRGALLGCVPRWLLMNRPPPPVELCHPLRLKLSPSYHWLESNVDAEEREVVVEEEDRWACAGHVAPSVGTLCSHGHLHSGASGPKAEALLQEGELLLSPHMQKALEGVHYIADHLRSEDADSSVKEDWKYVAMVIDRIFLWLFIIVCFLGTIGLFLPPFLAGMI
α2(2)β2(2)α5, sequence (P17787 26-502): as the sequence (P17787 26-502) above
α2(2)β2(2)α5, sequence (P30532 23-468): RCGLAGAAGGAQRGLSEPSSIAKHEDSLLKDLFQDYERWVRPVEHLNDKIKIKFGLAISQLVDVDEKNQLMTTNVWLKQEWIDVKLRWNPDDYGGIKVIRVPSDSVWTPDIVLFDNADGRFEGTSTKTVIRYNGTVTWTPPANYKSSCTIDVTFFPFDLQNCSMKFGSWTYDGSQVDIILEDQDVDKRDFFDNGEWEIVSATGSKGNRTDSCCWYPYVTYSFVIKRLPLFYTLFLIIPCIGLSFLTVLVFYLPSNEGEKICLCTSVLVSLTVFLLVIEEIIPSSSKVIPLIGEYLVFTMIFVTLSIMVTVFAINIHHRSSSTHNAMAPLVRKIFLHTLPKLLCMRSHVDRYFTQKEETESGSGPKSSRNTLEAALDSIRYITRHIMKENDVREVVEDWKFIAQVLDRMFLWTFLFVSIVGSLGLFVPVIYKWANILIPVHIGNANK

[5] = molecular target: T1, α4(2)β2(2)α5; assay: cell-based

T1 sequence (P43681 27-627): as the sequence (P43681 27-627) above
T1 sequence (P17787 26-502): as the sequence (P17787 26-502) above
T1 sequence (P30532 23-468): as the sequence (P30532 23-468) above

| IC50 [1] [µM] | IC50 [2] [µM] | SMILES | EC50 [3] [µM] | EC50 [4] [µM] | EC50 [5] [µM] |
| --- | --- | --- | --- | --- | --- |
| 35 ± 5 | 13 ± 5 | CNC1(C)C2CCC(C2)C1(C)C (stereo not drawn) [R(-)Mecamylamine, N-2,3,3-tetramethylbicyclo[2.2.1]heptan-2-amine] | – | – | – |
| – | – | CCOc1cncc(/C=C/CCNC)c1 [TC-2559] | 1.7 ± 0.3 | 6.2 ± 1 | 1.6 ± 0.3 |
| 12 ± 1 | 14 ± 7 | CN[C@@]1(C)[C@@H]2CC[C@@H](C2)C1(C)C [S(+)Mecamylamine, N-2,3,3-tetramethylbicyclo[2.2.1]heptan-2-amine] | – | – | – |
| – | – | CN1CCC[C@H]1c1cccnc1 [nicotine] | – | 1.6 ± 0.2 | – |
